{"data": "Results from different studies", "WNK1": "Serine/threonine-protein kinase WNK1 (WNK1, Homo sapiens, UniProt Q9H4A3)", "MALT1": "Mucosa-associated lymphoid tissue lymphoma translocation protein 1 (MALT1, Homo sapiens, UniProt Q9UDY8)", "CDK15": "Cyclin-dependent kinase 15 (CDK15, Homo sapiens, UniProt Q96Q40)"}
{"Compound": "Nc1ncc(-c2nc(N3CCOCC3)nc(N3CCOCC3)n2)c(C(F)F)n1", "target": "WNK1", "test": "binding, competition with immobilised ligand", "setting": "10 µM", "measurement": "remaining binding", "value": "57%"}
{"Compound": "COc1ncccc1-c1cnn2ccc(N3CCN(C(=O)OC(C)C)CC3)nc12", "target": "WNK1", "test": "binding, competition with immobilised ligand", "setting": "1 µM", "measurement": "remaining binding", "value": "74%"}
{"Compound": "CCCCCn1nc(C(=O)N[C@H](C(N)=O)C(C)C)c2ccccc21", "target": "Cannabinoid receptor 1 (CNR1, Homo sapiens, UniProt P21554)", "test": "calcium signal, agonist, fluorescence", "measurement": "Emax", "value": "116%"}
{"Compound": "[H]/N=C(/N)c1ccc(NCc2nc3cc(C(=O)N(CCC(=O)O)c4ccccn4)ccc3n2C)cc1", "target": "Vitamin K-dependent protein C (PROC, Homo sapiens, UniProt P04070)", "test": "enzyme activity, inhibitor", "setting": "0.2 µM", "measurement": "inhibition", "value": "16%"}
{"Compound": "COc1cc(Cl)c(C(=O)N[C@@H](CN[C@H]2CC[C@@H](N)CC2)Cc2ccc(C#N)cc2)cc1-c1ccc(CN[C@H](C)c2ccc(C)cc2)o1", "target": "Serine/threonine-protein kinase Nek3 (NEK3, Homo sapiens, UniProt P51956)", "test": "enzyme activity, inhibitor", "setting": "1 µM", "measurement": "remaining activity", "value": "107%"}
{"Compound": "CN(C)C(=O)COC(=O)Cc1ccc(OC(=O)c2ccc(NC(=N)N)cc2)cc1", "target": "MALT1", "test": "enzyme activity, inhibitor", "setting": "10 µM", "measurement": "inhibition", "value": "48%"}
{"Compound": "O=[N+]([O-])c1cccc2[nH]c(CNc3nc(N4CCOCC4)nc4c3ncn4-c3ccsc3)nc12", "target": "CDK15", "test": "binding, competition with immobilised ligand", "setting": "10 µM", "measurement": "binding vs control", "value": "47%"}
{"Compound": "CCN(CC)CCCC[C@H](NC(=O)[C@H](CC(C)C)NC(=O)[C@H](C)NC(=O)[C@H](Cc1ccccc1)NC(=O)c1ccc(C(C)(C)C)cc1)C(=O)N[C@@H](CO)C(=O)OC", "target": "ATPase family AAA domain-containing protein 2B (ATAD2B, Homo sapiens, UniProt Q9ULI0)", "test": "thermal stability, DSF", "setting": "25 µM", "measurement": "ΔTm", "value": "0 °C"}
{"Compound": "CC(C)[C@H](NC(=O)OCc1ccccc1)C(=O)N[C@@H](CCCN=C(N)N)C(=O)N1CCC[C@H]1C(=O)N[C@@H](CCCN=C(N)N)C(=O)CF", "target": "MALT1", "test": "enzyme activity, inhibitor", "setting": "10 nM", "measurement": "inhibition", "value": "56%"}
{"Compound": "CN(CCN1CCC(OC(=O)Nc2ccccc2-c2ccccc2)CC1)C(=O)c1ccc(CN2CCC(C(N)=O)CC2)cc1", "target": "Endothelin-1 receptor (EDNRA, Homo sapiens, UniProt P25101)", "test": "ligand displacement, radioligand", "setting": "1 µM", "measurement": "inhibition", "value": "23%"}
{"Compound": "Cc1nn(C)cc1-c1nc2c(N3CCN(Cc4ccc(Cl)cc4)CC3)c(Cl)cnc2[nH]1", "target": "Phosphatidylinositol 4-phosphate 3-kinase C2 domain-containing subunit beta (PIK3C2B, Homo sapiens, UniProt O00750)", "test": "binding, competition with immobilised ligand", "setting": "1 µM", "measurement": "remaining binding", "value": "100%"}
{"Compound": "C[C@@H](NC(=O)[C@@H](N)Cc1ccc(O)cc1)C(=O)N[C@@H](Cc1ccccc1)C(=O)NCC(=O)N[C@@H](Cc1ccc(O)cc1)C(=O)N1CCC[C@H]1C(=O)N[C@@H](CCCCN)C(=O)N[C@@H](CSC1CC(=O)N(CCCCCNC(=O)c2ccc(C3=c4cc5c(cc4Oc4cc6c(cc43)C(CS(=O)(=O)[O-])=CC(C)(C)N6C)=[N+](C)C(C)(C)C=C5CS(=O)(=O)O)c(C(=O)O)c2)C1=O)C(N)=O (stereo partly shown)", "target": "Mu-type opioid receptor (Oprm1, Mus musculus, UniProt P42866)", "test": "binding", "measurement": "koff", "value": "0.068 s⁻¹"}
{"Compound": "Fc1cccc(-n2cnc3c(NCc4nc5c(F)c(F)ccc5[nH]4)nc(N4CCOCC4)nc32)c1", "target": "CDK15", "test": "binding, competition with immobilised ligand", "setting": "10 µM", "measurement": "binding vs control", "value": "20%"}
